≈ marks a conversion by molar mass, not a printed value.
Tests used:
Human alphaherpesvirus 1 [1] = assay: Antiviral activity against HSV-1 virus infected HEF cell lines.; assay type: functional
In short: (§1)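 Human embryonic fibroblasts, from embryonic lung or embryonic skin-muscle, infected with the virus. Endpoint is the minimum inhibitory concentration that reduces virus-induced cytopathicity by 50%. Values are averages of at least two separate experiments.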

[2] = test system: Mammalian orthoreovirus 1; assay: Antiviral activity against Reo 1 virus infected vero cell lines.; assay type: functional
In short: (§2)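 Vero (African green monkey kidney), HeLa (human epithelial) or HEL (human embryonic lung) cell monolayers infected with the virus. Readout is the minimum inhibitory concentration that reduces virus-induced cytopathicity by 50%. Values are averages of at least two separate experiments.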

Human alphaherpesvirus 3 [3] = assay: Antiviral activity against TK-VZV virus infected HEL cell lines.; assay type: functional; in short: as §2
MDCK [4] = assay: Antiviral activity of compound was tested against morphology virus infec+ted MDCK cell lines.; assay type: functional; settings: Canis lupus familiaris
[5] = test system: Vesicular stomatitis virus; assay: Antiviral activity against vesicular stomatitis virus infected HEF cell lines.; assay type: functional; in short: as §1
CCRF-CEM = assay: Cytotoxicity against CEM cell lines.; assay type: functional; settings: Homo sapiens
Coxsackievirus B4 [6] = assay: Antiviral activity against Coxsackie B4 virus infected vero cell lines.; assay type: functional; settings: Enterovirus B; in short: as §2
Human respirovirus 3 = assay: Antiviral activity against parainfluenza 3 virus infected Vero cell lines.; assay type: functional; in short: as §2
[7] = test system: Human immunodeficiency virus 1; assay: Antiviral activity against HIV-1 virus infected CEM cell lines.; assay type: functional, CCRF-CEM
Vaccinia virus = assay: Antiviral activity against vaccinia virus infected HEF cell lines.; assay type: functional; settings: Orthopoxvirus vaccinia; in short: as §1
HEF = assay: Effects on cell morphology of HEF cell lines.; assay type: functional; settings: Homo sapiens
In short: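 Human embryonic skin-muscle fibroblasts were examined under the microscope for changes in normal cell morphology. The value is the minimum concentration causing a microscopically detectable alteration, averaged from at least two separate experiments.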

HeLa = assay: Effects on cell morphology of HeLa cell lines.; assay type: functional; settings: Homo sapiens
In short: (§3)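 HeLa (human epithelial) or Vero (African green monkey kidney) cells were examined under the microscope for changes in normal morphology. The value is the minimum concentration causing a detectable alteration, averaged from at least two separate experiments.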

Sindbis virus = assay: Antiviral activity against sindbis virus infected Vero cell lines.; assay type: functional; in short: as §2
Vero = assay: Effects on cell morphology of Vero cell lines.; assay type: functional; settings: Chlorocebus sabaeus; in short: as §3
Human alphaherpesvirus 3 [8] = assay: Antiviral activity against TK+VZV virus infected HEL cell lines.; assay type: functional; in short: as §2
Human betaherpesvirus 5 = assay: Antiviral activity against HCMV virus infected HEL cell lines.; assay type: functional; in short: as §2
[9] = test system: Vesicular stomatitis virus; assay: Antiviral activity against vesicular stomatitis virus infected HeLa cell lines.; assay type: functional; in short: as §2
[10] = Antiviral activity against influenza A,H3N2 virus infected MDCK cell lines.; assay type: functional
Enterovirus C = assay: Antiviral activity against polio 1 virus infected HeLa cell lines.; assay type: functional; in short: as §2
Semliki Forest virus = assay: Antiviral activity against Semliki forest virus infected Vero cell lines.; assay type: functional; in short: as §2
[11] = Antiviral activity against influenza A,H2N2 virus infected MDCK cell lines.; assay type: functional
Coxsackievirus B4 [12] = assay: Antiviral activity against Coxsackie B4 virus infected HeLa cell lines.; assay type: functional; settings: Enterovirus B; in short: as §2
MDCK [13] = assay: Antiviral activity tested against influenza A,H1N1 virus infected MDCK cell lines.; assay type: functional; settings: Canis lupus familiaris
Human alphaherpesvirus 1 [14] = assay: Antiviral activity against TK-HSV-1 virus infected HEF cell lines.; assay type: functional; in short: as §1
Influenza B virus = assay: Antiviral activity against influenza B virus infected MDCK cell lines.; assay type: functional
Human alphaherpesvirus 2 = assay: Antiviral activity against HSV-2 virus infected HEF cell lines.; assay type: functional; in short: as §1
HEL = assay: Inhibition of HEL cell proliferation.; assay type: functional; settings: Homo sapiens
In short: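 Human embryonic lung fibroblasts were used for the proliferation assay. The value is the concentration that reduces cell proliferation by 50%, averaged from at least two separate experiments.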

[15] = test system: Human immunodeficiency virus 2; assay: Antiviral activity against HIV-2 virus infected CEM cell lines.; assay type: functional, CCRF-CEM

| SMILES | MIC50 (Human alphaherpesvirus 1 [1]) | MIC50 [2] | MIC50 (Human alphaherpesvirus 3 [3]) | MIC50 (MDCK [4]) | MIC50 [5] | MIC50 (CCRF-CEM) | MIC50 (Coxsackievirus B4 [6]) | MIC50 (Human respirovirus 3) | MIC50 [7] | MIC50 (Vaccinia virus) | MIC50 (HEF) | MIC50 (HeLa) | MIC50 (Sindbis virus) | MIC50 (Vero) | MIC50 (Human alphaherpesvirus 3 [8]) | MIC50 (Human betaherpesvirus 5) | MIC50 [9] | MIC50 [10] | MIC50 (Enterovirus C) | MIC50 (Semliki Forest virus) | other results |
| --- | --- | --- | --- | --- | --- | --- | --- | --- | --- | --- | --- | --- | --- | --- | --- | --- | --- | --- | --- | --- | --- |
| C1CCC2(CC1)CCCN2CC12CC3CC(CC(C3)C1)C2 | > 40 µg/mL | > 100 µg/mL | 20 µg/mL (≈ 69.6 µM) | > 250 µg/mL | > 40 µg/mL | 33 µg/mL (≈ 115 µM) | > 100 µg/mL | > 100 µg/mL | > 20 µg/mL | > 40 µg/mL | 100 µg/mL (≈ 348 µM) | 200 µg/mL (≈ 696 µM) | > 100 µg/mL | > 200 µg/mL | 30 µg/mL (≈ 104 µM) | > 50 µg/mL | 100 µg/mL (≈ 348 µM) | > 100 µg/mL | > 100 µg/mL | > 100 µg/mL | MIC50 [11]: > 100 µg/mL; MIC50 (Coxsackievirus B4 [12]): > 100 µg/mL; MIC50 (MDCK [13]): > 150 µg/mL; MIC50 (Human alphaherpesvirus 1 [14]): > 40 µg/mL; MIC50 (Influenza B virus): > 100 µg/mL; MIC50 (Human alphaherpesvirus 2): > 40 µg/mL; MIC50 (HEL): > 50 µg/mL; MIC50 [15]: > 20 µg/mL |
| CC1(C)CCCN1CC12CC3CC(CC(C3)C1)C2 | > 40 µg/mL | > 200 µg/mL | > 50 µg/mL | > 250 µg/mL | > 40 µg/mL | 99 µg/mL (≈ 400 µM) | > 200 µg/mL | > 200 µg/mL | > 40 µg/mL | > 40 µg/mL | 100 µg/mL (≈ 404 µM) | > 400 µg/mL | > 200 µg/mL | > 400 µg/mL | > 50 µg/mL | > 50 µg/mL | 100 µg/mL (≈ 404 µM) | > 87 µg/mL | > 200 µg/mL | > 200 µg/mL | MIC50 [11]: 35 µg/mL (≈ 141 µM); MIC50 (Coxsackievirus B4 [12]): > 200 µg/mL; MIC50 (MDCK [13]): > 150 µg/mL; MIC50 (Human alphaherpesvirus 1 [14]): > 40 µg/mL; MIC50 (Influenza B virus): > 100 µg/mL; MIC50 (Human alphaherpesvirus 2): > 40 µg/mL; MIC50 (HEL): > 50 µg/mL; MIC50 [15]: > 40 µg/mL |
| CC(C)(C)C1CCCN1CC12CC3CC(CC(C3)C1)C2 (stereo not drawn) | > 100 µg/mL | > 200 µg/mL | 20 µg/mL (≈ 72.6 µM) | > 250 µg/mL | > 100 µg/mL | 72 µg/mL (≈ 261 µM) | > 200 µg/mL | > 200 µg/mL | > 40 µg/mL | > 100 µg/mL | 200 µg/mL (≈ 726 µM) | 200 µg/mL (≈ 726 µM) | > 200 µg/mL | 400 µg/mL (≈ 1450 µM) | 35 µg/mL (≈ 127 µM) | > 50 µg/mL | > 100 µg/mL | > 100 µg/mL | > 100 µg/mL | > 200 µg/mL | MIC50 [11]: > 100 µg/mL; MIC50 (Coxsackievirus B4 [12]): > 100 µg/mL; MIC50 (MDCK [13]): > 104 µg/mL; MIC50 (Human alphaherpesvirus 1 [14]): > 100 µg/mL; MIC50 (Influenza B virus): > 100 µg/mL; MIC50 (Human alphaherpesvirus 2): > 100 µg/mL; MIC50 (HEL): > 50 µg/mL; MIC50 [15]: > 40 µg/mL |
| CN1CCCC1C12CC3CC(CC(C3)C1)C2 (stereo not drawn) | > 100 µg/mL | > 400 µg/mL | > 50 µg/mL | 250 µg/mL (≈ 1140 µM) | > 100 µg/mL | 120 µg/mL (≈ 547 µM) | > 400 µg/mL | > 400 µg/mL | > 40 µg/mL | > 100 µg/mL | 200 µg/mL (≈ 912 µM) | > 400 µg/mL | > 400 µg/mL | > 400 µg/mL | > 50 µg/mL | > 50 µg/mL | > 400 µg/mL | 60 µg/mL (≈ 274 µM) | > 400 µg/mL | > 400 µg/mL | MIC50 [11]: 16.5 µg/mL (≈ 75.2 µM); MIC50 (Coxsackievirus B4 [12]): > 400 µg/mL; MIC50 (MDCK [13]): > 34 µg/mL; MIC50 (Human alphaherpesvirus 1 [14]): > 100 µg/mL; MIC50 (Influenza B virus): 60 µg/mL (≈ 274 µM); MIC50 (Human alphaherpesvirus 2): > 100 µg/mL; MIC50 (HEL): > 50 µg/mL; MIC50 [15]: > 40 µg/mL |
| CN(C)C1(C23CC4CC(CC(C4)C2)C3)CCCC1 | > 40 µg/mL | > 400 µg/mL | 30 µg/mL (≈ 121 µM) | > 250 µg/mL | > 40 µg/mL | 70 µg/mL (≈ 283 µM) | > 400 µg/mL | > 400 µg/mL | > 40 µg/mL | > 40 µg/mL | 100 µg/mL (≈ 404 µM) | 200 µg/mL (≈ 808 µM) | > 400 µg/mL | > 400 µg/mL | 30 µg/mL (≈ 121 µM) | 40 µg/mL (≈ 162 µM) | > 100 µg/mL | > 100 µg/mL | > 100 µg/mL | > 400 µg/mL | MIC50 [11]: 19.7 µg/mL (≈ 79.6 µM); MIC50 (Coxsackievirus B4 [12]): > 100 µg/mL; MIC50 (MDCK [13]): > 80 µg/mL; MIC50 (Human alphaherpesvirus 1 [14]): > 40 µg/mL; MIC50 (Influenza B virus): > 100 µg/mL; MIC50 (Human alphaherpesvirus 2): > 40 µg/mL; MIC50 (HEL): 50 µg/mL (≈ 202 µM); MIC50 [15]: > 40 µg/mL |
| C1CCC2(NC1)C1CC3CC(C1)CC2C3 (stereo not drawn) | 100 µg/mL (≈ 487 µM) | > 400 µg/mL | > 50 µg/mL | > 250 µg/mL | > 200 µg/mL | 93 µg/mL (≈ 453 µM) | > 400 µg/mL | > 400 µg/mL | > 40 µg/mL | > 200 µg/mL | 400 µg/mL (≈ 1950 µM) | > 400 µg/mL | > 400 µg/mL | > 400 µg/mL | > 50 µg/mL | > 50 µg/mL | > 400 µg/mL | 43 µg/mL (≈ 209 µM) | > 400 µg/mL | > 400 µg/mL | MIC50 [11]: 0.24 µg/mL (≈ 1.17 µM); MIC50 (Coxsackievirus B4 [12]): > 400 µg/mL; MIC50 (MDCK [13]): > 35 µg/mL; MIC50 (Human alphaherpesvirus 1 [14]): > 200 µg/mL; MIC50 (Influenza B virus): 60 µg/mL (≈ 292 µM); MIC50 (Human alphaherpesvirus 2): > 200 µg/mL; MIC50 (HEL): > 50 µg/mL; MIC50 [15]: > 40 µg/mL |
